The results in this text go back to ChEMBL document CHEMBL4196023, “Cyclic peptide inhibitors of lysine-specific demethylase 1 with improved potency identified by alanine scanning mutagenesis” (Eur J Med Chem, 2018).

What is called IC50 is the concentration needed to halve the response being measured. What is called inhibition is the relative decrease from the control value, in per cent.

One test concerns MCF7. The experiment in a line: Antiproliferative activity against human MCF7 cells after 72 hrs by MTS assay. Format: functional, cell-based. The note with it: MCF7, 72 h.
Test [1] relates to Calu-6. The experiment in a line: Antiproliferative activity against human Calu6 cells after 72 hrs by MTS assay. Format: functional, cell-based. The note with it: Calu-6, 72 h. Background: Formazan colour is commonly taken as a measure of viable cells.
The test system of test [2] is K562. The experiment in a line: Antiproliferative activity against human K562 cells after 72 hrs by MTS assay. Format: functional, cell-based. The note with it: K562, 72 h.
Test [3] deals with Calu-6. The experiment in a line: Inhibition of cell proliferation in human Calu6 cells at 50 uM after 72 hrs by MTS assay relative to control. The note with it: Calu-6, 72 h. Format: functional.
The subject of test [4] is K562. The experiment in a line: Antiproliferative activity against human K562 cells assessed as cell death at 50 uM after 72 hrs by MTS assay relative to control. Format: functional.
Test [5] has as its target Lysine-specific histone demethylase 1A (Homo sapiens) (UniProt O60341). The experiment in a line: Inhibition of LSD1 in human K562 cells assessed as increase in H3K4me2 expression at 10 uM after 48 hrs by Western lot analysis relative to control. Format: cell-based.
For test [6] the target is unchanged. The experiment in a line: Inhibition of LSD1 in human Calu6 cells assessed as increase in H3K4me2 expression at 10 uM after 48 hrs by Western lot analysis relative to control. Format: cell-based.
Test [7] shares this target. The experiment in a line: Inhibition of LSD1 in human NCI-H526 cells assessed as increase in H3K4me2 marks at promoter of IGFBP2 at 100 uM after 48 hrs by ChIP-qPCr method. Format: cell-based. In short, it runs like this: (§1)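 NCI-H526 small cell lung carcinoma cells treated 48 h at 100 µM alongside an untreated control. Cells formaldehyde cross-linked, nuclei sonicated and chromatin enzymatically digested. IP with H3K4me2 antibody (normal rabbit IgG as negative control) on protein G magnetic beads. Purified DNA quantified by TaqMan qPCR at promoter regions; fold change by comparative CT (Livak). SD from three qPCR wells.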

Test [8] has the same target. As to the kind of experiment: Inhibition of LSD1 in human NCI-H526 cells assessed as increase in H3K4me2 marks at promoter of FEZ1 at 100 uM after 48 hrs by ChIP-qPCr method. Format: cell-based. In short, it runs like this:
as §1

Test [9] shares this target. As to the kind of experiment: Inhibition of LSD1 in human K562 cells assessed as increase in H3K4me2 expression after 48 hrs by Western lot analysis.

Active and inactive are the calls of the source. The calls are words filed in the database; no cut-off is given here. Positions of bridges follow the written chain, without caps; N, C: chain ends. Residues, ends and D or L forms follow the SMILES beside them. *: point of attachment. Decanoyl = CCCCCCCCCC(=O)*

In the case of `N=C(NCCCNCCCCCCCNCCCNC(=N)NC(=N)NCCC(c1ccccc1)c1ccccc1)NC(=N)NCCC(c1ccccc1)c1ccccc1`, the IC50 in the test on MCF7 was 2.5 to 5.1 µM; in the test with Calu-6 [1], 1.6 to 6.3 µM; in the test on K562 [2], 4.3 µM. In addition, the inhibition at 50 µM in the test on Calu-6 [3] worked out at 83%. In the test on K562 [4], the Activity worked out at 88%. Besides, the fold change (FC) in [5] is 2 to 17.

For `CCCCCCCCCC(=O)NCCCC[C@H](NC(=O)[C@H](C)NC(=O)[C@H](CC(C)C)NC(=O)[C@H](CCC(N)=O)NC(=O)[C@H](CCCCN)NC(=O)[C@H](CCCNC(=N)N)NC(=O)[C@@H]1CCCN1C(=O)[C@H](C)NC(=O)[C@H](CCCCN)NC(=O)CNC(=O)CNC(=O)[C@@H](NC(=O)[C@@H]1CCC(=O)NCCCC[C@H](NC(=O)[C@H](CCSC)NC(=O)[C@@H](NC(=O)[C@H](CCCNC(=N)N)NC(=O)[C@H](C)N)[C@@H](C)O)C(=O)N[C@@H]([C@@H](C)O)C(=O)N[C@@H](C)C(=O)N[C@@H](CCCNC(=N)N)C(=O)N[C@@H](CCCCN)C(=O)N1)[C@@H](C)O)C(N)=O`, the results for the IC50 in the test with MCF7 and in the test on Calu-6 [1] were 36.1 µM and 92.4 µM, respectively. Moreover, the fold change (FC) in test [5] amounted to 17.6. Also, in test [6], the result was inactive. Moreover, the inhibition entry in test [7] and in [8] was “Active” in each case.

In the case of `CCCCCCCCCC(=O)NCCCC[C@H](NC(=O)[C@H](C)NC(=O)[C@H](CC(C)C)NC(=O)[C@H](CCC(N)=O)NC(=O)[C@H](CCCCN)NC(=O)[C@H](CCCNC(=N)N)NC(=O)[C@@H]1CCCN1C(=O)[C@H](C)NC(=O)[C@H](CCCCN)NC(=O)CNC(=O)CNC(=O)[C@@H](NC(=O)[C@@H]1CCC(=O)NCCCC[C@H](NC(=O)[C@H](CCSC)NC(=O)[C@H](C)NC(=O)[C@H](CCCNC(=N)N)NC(=O)[C@H](C)N)C(=O)N[C@@H]([C@@H](C)O)C(=O)N[C@@H](C)C(=O)N[C@@H](CCCNC(=N)N)C(=O)N[C@@H](CCCCN)C(=O)N1)[C@@H](C)O)C(N)=O` (H-ARAMKTARKETGGKAPRKQLAK(Decanoyl)-NH2; lactam 5-10), the IC50 came to 28.1 µM with MCF7, 40.2 µM in the test on Calu-6 [1] and 95.1 µM with K562 [2]. Moreover, the fold change (FC) in test [5] was 2 to 17. Besides, the inhibition entry in [7] and in test [8] was “Active” each time. The inhibition entry in test [9] is “Dose-dependent effect”.
